Source: PubChem BioAssay (several laboratories)
Only some compounds are listed: those with a hit (about 3% of all), similar ones and a draw of the others.
Measles CPE: protection of cells from measles virus; protection (pct of control), % at 4 µM; 140,000 tested, 1.5% active; AID 841; Measles virus-infected cells, CPE protection, absorbance; in the data active = protection mostly above about 24%, no sharp cut-off; inactive = mostly below about 26%
sEH activator: activators of human soluble epoxide hydrolase | 91,000 tested, 0.04% active | P34913 | activation, % at 2 µM | purified human sEH enzymatic activity, activator screen; in the data active = activation above about 37%
Target sequence (P34913 whole entry, looked up): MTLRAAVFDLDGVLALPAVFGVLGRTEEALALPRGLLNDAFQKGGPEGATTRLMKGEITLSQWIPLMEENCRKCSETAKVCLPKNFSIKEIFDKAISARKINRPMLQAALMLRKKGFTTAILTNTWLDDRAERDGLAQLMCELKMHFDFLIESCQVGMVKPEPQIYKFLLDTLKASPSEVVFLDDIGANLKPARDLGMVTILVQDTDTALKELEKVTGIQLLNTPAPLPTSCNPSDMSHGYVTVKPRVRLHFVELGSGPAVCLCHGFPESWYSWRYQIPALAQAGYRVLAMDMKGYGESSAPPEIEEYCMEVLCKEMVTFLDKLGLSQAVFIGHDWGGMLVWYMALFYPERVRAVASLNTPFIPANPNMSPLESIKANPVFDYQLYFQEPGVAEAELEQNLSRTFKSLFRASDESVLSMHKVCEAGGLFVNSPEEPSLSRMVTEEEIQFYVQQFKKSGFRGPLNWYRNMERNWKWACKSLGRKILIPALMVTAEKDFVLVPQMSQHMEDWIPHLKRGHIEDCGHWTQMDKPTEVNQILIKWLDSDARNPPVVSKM
BB579 growth dn: reduces growth of yeast BB579 in restrictive medium. AID 804. 140,000 tested, 0.51% active. inhibition, % at 10 µM. S. cerevisiae BB579 growth, OD615, 48 h;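 active = inhibition above a set limit, 3 SD over the mean compound inhibition, cut at about 44% in these data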
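Test system: Saccharomyces cerevisiae DeaD strain BB579, replicative lifespan model yeast | Buffer or medium: Restrictive CSMM-D medium | Doses: One dose, 10 µM compound with 0.25% DMSO | Incubation: 48 h exposure, 30 °C | Detection: Culture absorbance at 615 nm | Control set: Amphotericin B at 10 µg/mL as positive control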
SDO1 yeast rescue: sdo1-depleted yeast growth rescue | 140,000 tested, 0.21% active | S. cerevisiae sdo1-depleted JHY4D growth rescue, OD600 30 h; active compounds read high; pdr5 snq2 efflux-pump mutant strain | AID 817 | z-score at 10 µM;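 active = z-score above 3 at both the 24 hr and the 30 hr optical density reads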
Yeast lifespan up: extends the lifespan of yeast; S. cerevisiae growth with nicotinamide, OD615; deaD strain in restrictive glucose medium; inhibition of the nicotinamide effect, % at 10 µM; 130,000 tested, 0.68% active; AID 775;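 active = inhibition above a set limit, placed 3 SD over the median of all compounds, cut at about 26% in these data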
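assay system = DeaD-strain S. cerevisiae | buffer or medium = restrictive glucose medium | reagent = 1.5 mM nicotinamide | compound = 10 µM single point, 0.25% DMSO | incubation = 48 h compound exposure at 30 °C, humidified | signal = OD615 measurement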
sEH inhibitor: inhibitors of human soluble epoxide hydrolase. recombinant human sEH enzymatic activity assay. inhibition, % at 2 µM. 91,000 tested, 0.34% active. AID 707; in the data active = inhibition above about 80%
Numbers stand for hits; . = inactive; / = no result shown.

SMILES	Measles CPE	sEH activator	BB579 growth dn	SDO1 yeast rescue	Yeast lifespan up	sEH inhibitor
Cc1cnc(C(=O)NCCc2ccc(S(=O)(=O)NC(=O)NC3CCCCC3)cc2)cn1	84	/	.	.	.	/
CCc1cccc(CC)c1NC(=S)NCC(c1cccnc1)N1CCOCC1 (stereo not drawn)	.	/	.	.	.	/
C=CCn1c(SCC(=O)N2CC(=O)Nc3ccccc32)nc2scc(-c3cccs3)c2c1=O	81	/	.	.	.	/
CCCCCCCCC(=O)N/N=C/c1ccccn1	.	.	.	.	.	.
O=C(O)/C=C/c1ccc2c(-c3ccccc3)onc2c1	.	/	.	.	.	/
CCOC(=O)Cn1c(-c2nonc2NC(=O)c2ccccc2F)nc2ccccc21	50	.	.	.	.	.
CC1(C)NC(=O)N(CCCOc2ccc(Br)cc2Cl)C1=O	56.8	.	.	.	.	.
CCCCCCCCNc1ncnc2ccccc12	.	.	.	.	.	.
O=C(OCn1ncc(Br)c(Br)c1=O)c1ccc(F)cc1	.	.	91	.	.	.
CCN1CCN(c2nc3ccccc3nc2C(C#N)S(=O)(=O)c2ccc(C)cc2)CC1 (stereo not drawn)	.	.	.	.	.	.
COc1cc(C(=O)Nc2ccccc2C2COC(=O)C2=N)cc(OC)c1OC (stereo not drawn)	.	/	.	.	.	/
CC(C)N1C(=O)/C(=C\c2nc3ccccc3c(=O)[nH]2)c2ccccc21	.	/	.	.	.	/
O=c1cc(O)c2c(=O)n(-c3ccccc3)c3c(c2o1)CCCCCC3	36	/	.	.	46	/
C=C(C)c1cccc(C(C)(C)NC(=O)Nc2cc(C)ccc2OC)c1	60.3	.	.	.	.	.
CCc1cc2c(=O)[nH]c(N3CCCC3)nc2s1	.	/	.	.	.	/
C/C(=N\NS(=O)(=O)c1ccc(C)cc1)c1ccc(C)s1	.	.	.	.	.	.
COCc1nnc(NC(=O)CSc2ccc(C)cc2)s1	23	.	.	.	.	.
c1ccc(-c2ccc(-c3ccccn3)nn2)nc1	.	/	68	.	.	/
COc1cccc(C(=O)Oc2cc(N)n(S(=O)(=O)c3ccc(C)cc3)n2)c1OC	.	.	.	.	67.5	.
COc1ccc([C@H]2[C@H](C(=O)OC(C)(C)C)N3N=Cc4ccccc4C3C23C(=O)c2ccccc2C3=O)cc1OC (stereo partly drawn)	.	/	.	.	37.7	/
COC(=O)c1ccc(NC(=O)CSc2nnc(C(C)NC(=O)c3ccccc3Cl)n2C)cc1 (stereo not drawn)	.	.	.	.	.	.
O=C(Cc1coc2ccc3ccccc3c12)Nc1nnc(C2CC2)s1	56.5	.	.	.	.	.
O=C(Nc1ccccc1Cl)C1CCN(Cc2cnn(-c3ccccc3)c2-n2cccc2)CC1	.	.	.	.	.	.
CC1CCCN(c2nc3ccccc3nc2C(C#N)C(=O)OC2CCCCC2)C1 (stereo not drawn)	.	.	.	.	64	.
CCOC(=O)/C(C#N)=C/c1cc2ccc(C)cc2nc1Cl	.	/	.	.	32	/
SMILES	Measles CPE	sEH activator	BB579 growth dn	SDO1 yeast rescue	Yeast lifespan up	sEH inhibitor
CCC(C)[C@H](NC(=O)NC(C)C)C(=O)O (stereo partly drawn)	.	/	.	.	.	/
Cc1cc(C)cc(-n2c(SCC(=O)NCc3ccco3)nc3ccccc3c2=O)c1	.	.	.	.	56	.
O=C1/C(=C\c2cccnc2)CCc2ccccc21	.	.	.	.	.	.
OCCNCCCCOc1ccc(F)cc1	48.5	.	.	.	.	.
CCOC(=O)c1nn(-c2ccc3c(c2)OCO3)cc1O	.	.	.	.	.	.
O=C(NCc1ccc2c(c1)OCO2)C1CCN(Cc2cnn(-c3ccccc3)c2-n2cccc2)CC1	.	.	.	.	.	84
Cn1c2ccccc2c(=O)c2c(=O)n(C3CCCCC3)c(-c3ccco3)nc21	.	/	.	.	.	/
Cc1cc2cc(C=C(C#N)C#N)c(Cl)nc2cc1C	.	/	.	.	32	/
O=C(CCN1C(=O)C2C3C=CC(C4CC34)C2C1=O)Oc1cccc2cccnc12 (stereo not drawn)	.	.	.	.	.	.
CCOC(=O)N1CCN(C(=O)CCC(=O)N2CCOc3ccc(C)cc32)CC1	.	/	.	.	.	/
CCCCNC(=O)C(Sc1ccccc1)c1ccccc1 (stereo not drawn)	.	/	.	.	.	/
CC(=Nc1ccc2c(c1)nc(CO)n2C)C1=C(O)CC(C)(C)CC1=O	.	.	.	.	46	.
O=C1CN(CC(=O)N2CCCCC2)c2ccccc2O1	.	.	46.3	.	.	.
Oc1ccc(C2C(c3ccccc3)=NN=C(c3ccc(Cl)cc3)N2O)c(O)c1 (stereo not drawn)	.	/	.	.	.	/
O=C1CN(CC(=O)N2CCOCC2)c2ccccc2O1	.	.	.	.	.	.
O=c1cc(-c2ccccc2)n(S(=O)(=O)c2ccccc2)o1	.	.	80	.	.	.
CC1=C(C)CC(C(=O)c2ccc(C)cc2)C(C(=O)O)C1 (stereo not drawn)	.	.	.	.	30.4	.
Cc1ccc(NC(=O)Nc2nc(-c3ccc(C)s3)cs2)cc1	.	.	.	.	87.5	.
O=C(CCc1nc2ccccc2c(=O)[nH]1)Nc1ccc(Cl)c(Cl)c1	31	/	.	.	.	/
O=C(CSc1ncc(-c2ccccc2)n1CC1CCCO1)N1CCCCC1 (stereo not drawn)	.	/	.	.	.	/
COc1ccc([N+](=O)[O-])cc1NC(=O)C(C)c1ccccc1 (stereo not drawn)	.	/	.	.	.	/
CCCCCCCCC/C(=N\O)c1ccccn1	.	.	100	.	.	.
O=C(COC(=O)c1ccc(CO)cc1)NCc1cccs1	.	/	.	.	.	/
CCOc1ccc(-n2c(SCC(=O)Nc3ccc4c(c3)OCO4)nc3ccccc3c2=O)cc1	45	.	.	.	.	.
O=C(COC(=O)c1cccs1)NCc1ccc2c(c1)OCO2	97	/	.	.	.	/
SMILES	Measles CPE	sEH activator	BB579 growth dn	SDO1 yeast rescue	Yeast lifespan up	sEH inhibitor
O=C(CCl)Nc1cccc(-c2cnc3ccccc3n2)c1	.	.	.	.	.	.
O=C(c1ccc(Br)o1)N1CCN(c2ccc3nnc(-c4ccc(F)cc4)n3n2)CC1	.	.	.	.	.	.
CN1CCN(C2=Cc3ccc(Cl)cc3Sc3ccc(F)cc32)CC1	.	.	85.9	.	/	.
CCNC(=O)C(Sc1ccccc1)c1ccccc1 (stereo not drawn)	30	.	.	.	/	.
CN1C(=O)CC(N2CCN(c3ccccc3)CC2)C1=O (stereo not drawn)	/	.	/	/	/	.
CCOC(=O)N1CCC(NC(=O)CN2C(=O)CSc3ncccc32)CC1	30	/	.	.	.	/
CC1=C/C(=N\OS(=O)(=O)c2ccccc2)C(C)=CC1=O	.	.	99.6	.	.	.
O=C(Nc1ccc(O)cc1)C1CCCO1 (stereo not drawn)	.	.	.	.	53	.
O=C(CNc1ccc2ccccc2c1)N/N=C/c1cc2ccccc2nc1Cl	.	/	.	.	.	/
CC(C)C(=O)NCCc1c[nH]c2ccccc12	.	/	.	.	.	/
